Laboratory results as given in ChEMBL document CHEMBL2010661, “Optimization of 2,4-diarylanilines as non-nucleoside HIV-1 reverse transcriptase inhibitors” (Bioorg Med Chem Lett, 2012).
In brackets after ≈: the same amount, converted by molar mass.

Tests used:
Liver microsomes [1] = assay: Half life in human liver microsomes at 1 uM; type: ADME, Microsome
Method in brief: (§1)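 1 μM compound (diluted from DMSO stock via ACN) at 37 °C in 0.1 M potassium phosphate pH 7.4 with 0.1 mg/mL human liver microsomes and 5 mM MgCl2. NADPH (1.0 mM final) started the reaction.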

Liver microsomes [2] = assay: Half life in rat liver microsomes at 1 uM; type: ADME, Microsome
Method in brief: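 Rat liver microsome incubation of 1 μM compound at 37 °C in 0.1 M potassium phosphate pH 7.4 with 5 mM MgCl2. NADPH (1.0 mM final) started the reaction, with ice-cold ACN quench at 0–60 min, in duplicate. […] Means of at least two experiments.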

[3] = tested on: Human immunodeficiency virus 1; assay: Antiviral activity against Human immunodeficiency virus 1 harboring reverse transcriptase E138K mutant; type: functional, organism-based
Liver microsomes [4] = assay: Clearance in human liver microsomes at 1 uM; type: ADME, Microsome; method in brief: as §1
[5] = Aqueous solubility of the compound at pH 2 by HPLC/UV analysis; type: physicochemical; details: buffer
[6] = Aqueous solubility of the compound at pH 7.4 by HPLC/UV analysis; type: physicochemical; details: buffer
[7] = tested on: Human immunodeficiency virus 1; assay: Antiviral activity against Human immunodeficiency virus 1 NL4-3 infected in human TZM-bl cells assessed as inhibition of viral replication; type: functional, organism-based; details: Human immunodeficiency virus 1, NL4-3, TZM-bl
[8] = Cytotoxicity against human TZM-bl cells; type: cell-based
[9] = Selectivity index, ratio of CC50 for human TZM-bl cells to EC50 for Human immunodeficiency virus 1 NL4-3; type: toxicity, cell-based; details: read-out: Ratio CC50/EC50
[10] = tested on: Human immunodeficiency virus 1; assay: Antiviral activity against Human immunodeficiency virus 1 harboring reverse transcriptase K101E mutant; type: functional, organism-based
Method in brief: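 EC50 against the resistant strain (RTMDR1, K101E or E138K), from experiments run at least in triplicate and reported as mean ± SD.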

[11] = tested on: Human immunodeficiency virus 1; assay: Antiviral activity against multi-reverse transcriptase-resistant Human immunodeficiency virus 1; type: functional, organism-based

Compound	t1/2 (Liver microsomes [1]) [h]	t1/2 (Liver microsomes [2]) [h]	EC50 [3] [nM]	CLH (Liver microsomes [4]) [µL/min/mg]	solubility [5] [µg/mL]	solubility [6] [µg/mL]	EC50 [7] [nM]	CC50 [8] [nM]	selectivity ratio [9]	EC50 [10] [nM]	EC50 [11] [nM]
Cc1cc(/C=C/C#N)cc(C)c1Oc1cc(Nc2ccc(C#N)cc2)c(N)cc1[N+](=O)[O-]	0.783	2.32	11.3	150							
COC(=O)c1cc(N)c(Nc2ccc(C#N)cc2)cc1Oc1c(C)cc(/C=C/C#N)cc1C					1.75 (≈ 3.99 µM)	1.3 (≈ 2.96 µM)	2.74	> 22800	> 8460		
Cc1cc(/C=C/C#N)cc(C)c1Oc1cc(Nc2ccc(C#N)cc2)c(N)cc1C(=O)O					4.4 (≈ 10.4 µM)	117 (≈ 276 µM)	230	14900	65		
Cc1cc(/C=C/C#N)cc(C)c1Oc1cc(Nc2ccc(C#N)cc2)c(N)cc1C(N)=O	0.583	2.03	9	200	2.1 (≈ 4.96 µM)	0.63 (≈ 1.49 µM)	0.87	> 23600	> 27100	8.8	0.31
CNC(=O)c1cc(N)c(Nc2ccc(C#N)cc2)cc1Oc1c(C)cc(/C=C/C#N)cc1C					8.63 (≈ 19.7 µM)	1.32 (≈ 3.02 µM)	5.72	> 9200	> 1610		
Cc1cc(/C=C/C#N)cc(C)c1Oc1cc(Nc2ccc(C#N)cc2)c(N)cc1CO	0.5	1.4	3.9	230	21 (≈ 51.2 µM)	3.23 (≈ 7.87 µM)	0.53	16300	30800	3.4	0.36
Cc1cc(/C=C/C#N)cc(C)c1Nc1ccnc(Nc2ccc(C#N)cc2)n1 [RILPIVIRINE]	0.567	2		200				19400			
